Where two headings read alike, the source gives them in different places.
Assays:
[1] = target: T1, K. pneumoniae LpxH (KpLpxH) (Klebsiella pneumoniae subsp. pneumoniae, UniProt A6T5R0); assay: LpxE-coupled malachite green LpxH activity assay; assay type: biochemical
T1 sequence (A6T5R0 1-240): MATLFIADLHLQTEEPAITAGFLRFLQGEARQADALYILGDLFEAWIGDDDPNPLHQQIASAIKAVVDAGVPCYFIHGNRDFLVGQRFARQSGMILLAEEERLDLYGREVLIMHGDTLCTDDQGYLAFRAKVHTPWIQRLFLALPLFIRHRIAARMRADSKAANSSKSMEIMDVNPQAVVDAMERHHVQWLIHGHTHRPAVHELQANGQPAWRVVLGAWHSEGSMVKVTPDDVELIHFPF
In short: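 Enzyme/inhibitor and substrate mixes were preincubated 10 min at 37 °C, then combined (final 100 μM UDP-DAGn, 10 ng/mL enzyme). Aliquots were EDTA-quenched, then A. aeolicus LpxE 5 μg/mL was added for 30 min at 37 °C. Formic acid stop; malachite green A620. Triplicates; activity normalized to DMSO control; IC50 fit converted to competitive KI.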

[2] = target: T1, K. pneumoniae LpxH (KpLpxH); settings: cited from earlier work; for Percentage Activity of KpLpxH (vi/v0) / Percentage Inhibition of KpLpxH: 0.1 μM inhibitor, previously reported

SMILES	Percentage Inhibition of KpLpxH ([1]; 0.1 μM inhibitor) [%]	Ki ([1]; read-out: KI for KpLpxH, from IC50, competitive binding mode, KM 68.1 μM) [nM]	Percentage Activity of KpLpxH (vi/v0) [2]	Percentage Inhibition of KpLpxH [2]	Percentage Activity of KpLpxH (vi/v0) ([2]; listed as 2 (JH-LPH-33))	IC50 ([2]; read-out: IC50 of KpLpxH inhibition, reported value) [nM]	Ki ([2]; read-out: KI for KpLpxH, reported value) [nM]
O=C(CCCCCNC(=O)Nc1ccc(S(=O)(=O)N2CCN(c3cc(Cl)cc(C(F)(F)F)c3)CC2)cc1)NO [Compound 13]	97	3.1					
CC(=O)N1CCc2cc(S(=O)(=O)N3CCN(c4cccc(C(F)(F)F)c4)CC3)ccc21 [Compound 1]			78^[16] %	22^[16] %			
CC(=O)N1CCc2cc(S(=O)(=O)N3CCN(c4cc(Cl)cc(C(F)(F)F)c4)CC3)ccc21 [Compound 2]			21%	79^[16] %	21^[16] %	26	10
